Results on 17 compounds are retold here after ChEMBL document CHEMBL2380273, “Discovery of potent transient receptor potential vanilloid 1 antagonists: design and synthesis of phenoxyacetamide derivatives” (Bioorg Med Chem Lett, 2013).

Structures are written as SMILES. pIC50: −log10 of the molar value.

By pIC50 is commonly meant −log10 of the IC50, conventionally taken in molar units.

Test [1] concerns the target Transient receptor potential cation channel subfamily V member 1 (Homo sapiens, UniProt Q8NER1). Kind of test: Antagonist activity at human TRPV1 transfected in CHOK1 cells assessed as inhibition of capsaicin-induced intracellular calcium level measured for 120 secs by FLIPR analysis. The class given is cell-based, CHO-K1. The method, boiled down: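 CHO-K1 cells stably expressing hTRPV1, grown to 90% confluency, loaded 90 min at rt with Fluo4-AM (2 μM) in HBSS/20 mM HEPES pH 7.4, then washed three times. Test agent added at various concentrations together with 100 nM capsaicin. Peak fluorescence over 120 s averaged in triplicate. IC50 is the concentration giving 50% inhibition of the capsaicin control response.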
(In general: A change in cytosolic calcium serves as a functional read-out for many receptors and channels.)

Test [2] has as its system Rattus norvegicus. Put plainly: Suppression of capsaicin-induced bladder contraction in iv dosed Sprague-Dawley rat overactive bladder model. The class given is functional, organism-based. The method, boiled down: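 Female Sprague–Dawley rats anesthetized with urethane (1.0 g/kg ip) and bladder catheterized via the urethra, with saline infused at 3.0 mL/h for 5 min for basal pressure. Capsaicin 30 μg/kg iv given every 10 min. After stable contractions, test agent or vehicle (20% cremophor EL) given iv, followed by capsaicin again. Reported as % change in contraction. n=4, mean ± SEM; Bartlett's then Williams' test versus vehicle.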

Test [3] relates to Rattus norvegicus. Kind of test: Reduction of cyclophosphamide-induced voiding frequency in iv dosed Sprague-Dawley rat cystitis and pollakiuria model measured for 20 mins. The class given is functional, organism-based. The method, boiled down:
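Female Sprague–Dawley rats given cyclophosphamide 150 mg/kg ip. Bladder catheter implanted 4 h later, with saline infused at 3.6 mL/h for continuous cystometry. Once voiding frequency was stable, dosed iv with test agent or vehicle (20% cremophor EL). Voids counted for 20 min before and after dosing and expressed as % change. n=4, mean ± SEM; Bartlett's then Williams' test versus vehicle.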

Sequence of Transient receptor potential cation channel subfamily V member 1 (Q8NER1 whole entry): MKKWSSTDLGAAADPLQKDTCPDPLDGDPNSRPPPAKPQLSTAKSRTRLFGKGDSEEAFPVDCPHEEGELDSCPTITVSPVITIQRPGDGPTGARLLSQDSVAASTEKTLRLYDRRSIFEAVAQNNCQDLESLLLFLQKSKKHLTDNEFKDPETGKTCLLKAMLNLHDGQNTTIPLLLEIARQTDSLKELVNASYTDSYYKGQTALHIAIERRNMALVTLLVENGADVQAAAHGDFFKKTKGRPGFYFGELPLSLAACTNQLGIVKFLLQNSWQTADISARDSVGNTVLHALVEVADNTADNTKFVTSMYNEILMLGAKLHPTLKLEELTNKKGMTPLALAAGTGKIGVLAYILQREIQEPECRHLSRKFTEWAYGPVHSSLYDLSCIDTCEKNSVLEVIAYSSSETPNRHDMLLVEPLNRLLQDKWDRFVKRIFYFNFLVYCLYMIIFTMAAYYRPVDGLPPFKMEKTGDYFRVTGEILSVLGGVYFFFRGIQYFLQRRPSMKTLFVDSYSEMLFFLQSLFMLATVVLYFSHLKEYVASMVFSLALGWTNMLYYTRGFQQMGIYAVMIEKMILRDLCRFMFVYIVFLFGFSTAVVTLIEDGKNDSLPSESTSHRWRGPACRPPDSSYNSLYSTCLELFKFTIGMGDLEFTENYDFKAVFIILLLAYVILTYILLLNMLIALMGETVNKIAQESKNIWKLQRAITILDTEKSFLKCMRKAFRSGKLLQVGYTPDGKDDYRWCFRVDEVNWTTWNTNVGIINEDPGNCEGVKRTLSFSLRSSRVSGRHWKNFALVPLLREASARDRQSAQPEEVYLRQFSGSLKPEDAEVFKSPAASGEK

In the case of `CC(C)(C)c1ccc(OCC(=O)Nc2ccc(N3CCCC3)nc2)cc1`, the pIC50 in test [1] is 6.39.
Same read-out and setting: next, `CN(CCO)c1ccc(NC(=O)COc2ccccc2)cn1`: less than 5.00; `CN(C)c1ccc(NC(=O)COc2ccc(C(C)(C)C)cc2)cn1`: 7.23; `CN(CCO)c1ccc(NC(=O)COc2ccc(C(C)(C)C)cc2N2CCCCC2)cn1`: 6.03.
The same measure, in the same setting: for `CN(CCO)c1ccc(NC(=O)COc2ccc(C(C)(C)C)cc2Br)cn1` the value was 7.07; for `CC(C)c1ccc(OCC(=O)Nc2ccc(N(C)CCO)nc2)cc1`, 6.96; for `Cc1cc(NC(=O)COc2ccc(C(C)(C)C)cc2)cnc1N(C)CCO`, 6.89.
On the same count and under the same terms, next, `CN(CCO)c1ccc(NC(=O)COc2ccccc2C(C)(C)C)cn1`: 6.10.
Take `CCN(C)c1ccc(NC(=O)COc2ccc(C(C)(C)C)cc2)cn1`: the pIC50 in test [1] was 6.23.
With `CN(CCO)c1ccc(NC(=O)COc2ccc(C(C)(C)C)cc2C(C)(C)C)cn1`, in test [1], the negative-log IC50 (pIC50) was 6.97.
Same read-out and setting: next, `O=C(Nc1ccccc1Br)N[C@H]1CCN(c2ccc(C(F)(F)F)cn2)C1`: 6.92; `CN(CCO)c1ccc(NC(=O)COc2ccc(C(F)(F)F)cc2)cn1`: less than 5.00; `CN(CCO)c1ncc(NC(=O)COc2ccc(C(C)(C)C)cc2)cc1Cl`: 7.36.
Take `CN(CCO)c1ccc(NC(=O)COc2ccc(C34CC5CC(CC(C5)C3)C4)cc2)cn1`: the negative-log IC50 (pIC50) in test [1] was less than 5.00.
On the same count and under the same terms, for `CC(C)(C)c1ccc(OCC(=O)Nc2ccc(N3CCC(O)C3)nc2)cc1` (centres undefined) the value was 6.29.
In the case of `CN(CCO)c1ccc(NC(=O)COc2ccc(C(C)(C)C)cc2)cn1`, the Activity entry in test [2] and in test [3] was “Dose-dependent effect” throughout. Besides, the pIC50 in test [1] is 7.48.
Take `CN(CCO)c1ccc(NC(=O)COc2cccc(C(C)(C)C)c2)cn1`: the negative-log IC50 (pIC50) in test [1] was 5.58.
